Laboratory results as given in ChEMBL document CHEMBL4673258, “Discovery of IPN60090, a Clinical Stage Selective Glutaminase-1 (GLS-1) Inhibitor with Excellent Pharmacokinetic and Physicochemical Properties” (J Med Chem, 2020).

Legend:
[1] = rat, microsomes, 0.75 h, 1 µM
[2] = Oral bioavailability in Beagle dog at 3 mg/kg administered via gavage by LC-MS/MS analysis; assay type: ADME, organism-based, Canis lupus familiaris; settings: in vivo
In short: (§1)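 Bis-hydrochloride salt given to male Sprague-Dawley rats (200–300 g) or male beagle dogs (7–10 kg), fasted overnight and fed 4 h postdose. IV dose 0.3 mg/kg (rat dorsal foot vein, dog cephalic vein) or PO gavage 3 mg/kg.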

[3] = AUClast in Beagle dog at 3 mg/kg, po administered via gavage by LC-MS/MS analysis; assay type: ADME, organism-based, Canis lupus familiaris; parameters: time 0 - last, route oral, dose 3 mg/kg; settings: in vivo
In short: (§2)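 Male beagle dogs (7–10 kg), fasted overnight and fed 4 h postdose, received the bis-hydrochloride salt at 3 mpk by oral gavage. Plasma concentrations by LC-MS/MS; Cmax and AUClast from the oral dose.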

[4] = Volume of distribution at steady state in Beagle dog at 0.3 mg/kg, iv by LC-MS/MS analysis; assay type: ADME, organism-based, Canis lupus familiaris; settings: in vivo, 0.3 mg/kg
In short: as §1

[5] = Half life in Beagle dog at 0.3 mg/kg, iv by LC-MS/MS analysis; assay type: ADME, organism-based, Canis lupus familiaris; settings: in vivo, 0.3 mg/kg
In short: as §1

[6] = Half life in Sprague-Dawley rat at 0.3 mg/kg, iv by LC-MS/MS analysis; assay type: ADME, organism-based; settings: in vivo
In short: as §1

[7] = Intrinsic clearance in dog hepatocytes […] at 2 uM measured after 15 to 120 mins by LC-MS analysis; assay type: ADME, cell-based, Canis lupus familiaris, Hepatocyte; settings: time 15-120 min
In short: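 Hepatocytes at 2×10^6 viable cells/mL, mixed with an equal volume of 2 μM compound in KHB buffer. Incubated at 37 °C and quenched with ACN at 0, 15, 30, 60 and 120 min. Analysed by LC/MS, with percent remaining from peak area ratio to internal standard against 0 min. Half-life from a single-phase exponential fit.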

[8] = AUClast in Sprague-Dawley rat at 3 mg/kg, po administered via gavage by LC-MS/MS analysis; assay type: ADME, organism-based; parameters: route oral, time 0 - last, dose 3 mg/kg; settings: in vivo
In short: (§3)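 Male Sprague-Dawley rats (200–300 g), fasted overnight and fed 4 h postdose, given the bis-hydrochloride salt at 3 mpk by oral gavage. Tail-vein blood into K2EDTA taken predose and at 0.083–24 h (0.083, 0.25, 0.5, 1, 2, 4, 8, 24 h). Plasma analysed by LC-MS/MS; Cmax and AUClast derived from the oral dose.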

[9] = Volume of distribution at steady state in Sprague-Dawley rat at 0.3 mg/kg, iv by LC-MS/MS analysis; assay type: ADME, organism-based; settings: in vivo
In short: as §1

[10] = Cmax in Beagle dog at 3 mg/kg, po administered via gavage by LC-MS/MS analysis; assay type: ADME, organism-based, Canis lupus familiaris; parameters: route oral, dose 3 mg/kg; settings: in vivo
In short: as §2

[11] = Oral bioavailability in Sprague-Dawley rat at 3 mg/kg administered via gavage by LC-MS/MS analysis; assay type: ADME, organism-based; settings: in vivo
In short: as §1

[12] = Cmax in Sprague-Dawley rat at 3 mg/kg, po administered via gavage by LC-MS/MS analysis; assay type: ADME, organism-based; parameters: route oral, dose 3 mg/kg; settings: in vivo
In short: as §3

[13] = Permeability across basolateral to apical side in human Caco-2 cells at 10 uM measured after 90 mins by LC-MS/MS analysis; assay type: ADME, cell-based
In short: (§4)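 Caco-2 monolayers grown 21–28 days on polycarbonate filter inserts, with TEER and Lucifer Yellow checked before and after. Compound at 10 μM in HBSS with 25 mM HEPES, pH 7.4. Run A→B and B→A at 37 °C for 90 min. Receiver and donor samples quantified by LC-MS/MS.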

[14] = Permeability across apical to basolateral side in human Caco-2 cells at 10 uM measured after 90 mins by LC-MS/MS analysis; assay type: ADME, cell-based
In short: as §4

[15] = Cmax in Sprague-Dawley rat at 2 mg/kg, po administered via gavage by LC-MS/MS analysis; assay type: ADME, organism-based; parameters: route oral, dose 2 mg/kg; settings: in vivo
[16] = AUClast in Sprague-Dawley rat at 2 mg/kg, po administered via gavage by LC-MS/MS analysis; assay type: ADME, organism-based; parameters: route oral, time 0 - last, dose 2 mg/kg; settings: in vivo
[17] = Oral bioavailability in Sprague-Dawley rat at 2 mg/kg administered via gavage by LC-MS/MS analysis; assay type: ADME, organism-based; settings: in vivo
[18] = human, microsomes, 0.75 h, 1 µM
[19] = Intrinsic clearance in monkey liver microsomes assessed per kg protein at 1 uM measured up to 45 mins in presence of NADPH by LC-MS/MS analysis; assay type: ADME, Macaca mulatta, Microsome; settings: rhesus monkey, 0.75 h
[20] = Intrinsic clearance in mouse hepatocytes […] at 2 uM measured after 15 to 120 mins by LC-MS analysis; assay type: ADME, cell-based, Hepatocyte; settings: time 15-120 min
[21] = Intrinsic clearance in mouse liver microsomes assessed per kg protein at 1 uM measured up to 45 mins in presence of NADPH by LC-MS/MS analysis; assay type: ADME, Microsome; settings: 0.75 h
[22] = Intrinsic clearance in monkey hepatocytes […] at 2 uM measured after 15 to 120 mins by LC-MS analysis; assay type: ADME, cell-based, Macaca mulatta, Hepatocyte; settings: rhesus monkey, time 15-120 min

CNC(=O)c1cn(CCCCc2ccc(NC(=O)Cc3cc(OCC(F)(F)F)ccn3)nn2)nn1
CLH [1]: 0.4 mL/min

O=C(Cc1ccccc1)Nc1ccc(CCCCn2cc(C(=O)NCc3ccccc3)nn2)nn1
CLH [1]: 128 mL/min

CNC(=O)c1cn(C[C@H](F)CCc2ccc(NC(=O)Cc3cc(C(F)(F)F)cc(C)n3)nn2)nn1
F [2]: 21% | AUClast [3]: 23 µM·h | Vdss [4]: 0.2 L/kg | t1/2 [5]: 2.6 h | t1/2 [6]: 3.3 h | CLint [7]: 9 mL/min/kg | AUClast [8]: 24 µM·h | Vdss [9]: 0.2 L/kg | Cmax [10]: 4500 nM | F [11]: 28% | Cmax [12]: 4400 nM | permeability [13]: 25 10^-6 cm/s | permeability [14]: 7.7 10^-6 cm/s

CNC(=O)c1cn(C[C@H](F)CCc2ccc(NC(=O)Cc3cc(-c4cccc(OC(F)(F)F)c4)ccn3)nn2)nn1.Cl
F [2]: 8% | AUClast [3]: 2.5 µM·h | Cmax [15]: 350 nM | Vdss [4]: 0.5 L/kg | t1/2 [5]: 2.5 h | t1/2 [6]: 2.7 h | AUClast [16]: 1.2 µM·h | F [17]: 19% | Vdss [9]: 1 L/kg | Cmax [10]: 580 nM

CNC(=O)c1cn(C[C@H](F)CCc2ccc(NC(=O)Cc3cc(OC4CC(F)(F)C4)cc(C)n3)nn2)nn1 [IPN-60090]
CLH [18]: <= 0.7 ml/min | CLint [19]: 21 mL/min/kg | CLint [20]: 16 mL/min/kg | CLint [7]: 7 mL/min/kg | CLint [21]: 55 mL/min/kg | CLint [22]: 12 mL/min/kg | permeability [13]: 25 10^-6 cm/s | permeability [14]: 5.2 10^-6 cm/s

CNC(=O)c1cn(C[C@H](F)CCc2ccc(NC(=O)Cc3cc(OC4CC(F)(F)C4)ccn3)nn2)nn1
CLint [7]: 4 mL/min/kg | permeability [13]: 20 10^-6 cm/s | permeability [14]: 1.8 10^-6 cm/s

CNC(=O)c1cn(C[C@H](F)CCc2ccc(NC(=O)Cc3cc(-c4cccc(OC(F)(F)F)c4)ccn3)nn2)nn1
CLint [7]: 12 mL/min/kg | permeability [13]: 21 10^-6 cm/s | permeability [14]: 5.8 10^-6 cm/s
